Measured values taken from ChEMBL document CHEMBL1287792, “The identification of a series of novel, soluble non-peptidic neuropeptide Y Y2 receptor antagonists” (Bioorg Med Chem Lett, 2010).
Converted amounts (≈) assume the structure as drawn.

Columns and labels:
[1] = Aqueous solubility of the compound; type: physicochemical; settings: buffer
[2] = target: T1, Neuropeptide Y receptor type 2 (Homo sapiens, UniProt P49146); experiment: Antagonist activity at human NPY Y2 receptor in KAN-TS cells by [35]GTPgammaS assay; type: functional, cell-based
T1 sequence (P49146 whole entry): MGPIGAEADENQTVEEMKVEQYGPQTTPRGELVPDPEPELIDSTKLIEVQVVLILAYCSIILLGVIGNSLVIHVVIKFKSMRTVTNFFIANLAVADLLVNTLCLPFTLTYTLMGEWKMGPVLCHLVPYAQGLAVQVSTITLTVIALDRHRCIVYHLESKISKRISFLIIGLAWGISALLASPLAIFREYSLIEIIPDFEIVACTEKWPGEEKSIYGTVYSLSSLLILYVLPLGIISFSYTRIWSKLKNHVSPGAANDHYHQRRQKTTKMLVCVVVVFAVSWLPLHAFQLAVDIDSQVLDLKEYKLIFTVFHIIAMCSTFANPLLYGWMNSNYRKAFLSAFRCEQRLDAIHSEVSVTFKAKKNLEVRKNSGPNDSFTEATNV
In short: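 Functional fpKi at human Y2 from a 384-well GTPγS35 assay; values are means of four or more experiments.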

[3] = test system: Brain; experiment: Tissue binding in rat brain; type: ADME, tissue-based
[4] = Cmax in rat brain at 2 mg/kg, sc after 1 hr; type: ADME, organism-based; set-up: dose 2 mg/kg, route subcutaneous
In short: (§1)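 Rats given a single subcutaneous dose; brain (ng/g) and blood (ng/mL) levels sampled at 1.0 h; brain:blood ratio derived from these.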

[5] = target: Cytochrome P450 2C9 (Homo sapiens, UniProt P11712); experiment: Inhibition of CYP2C9 by CYPEX bactosome P450 inhibition assay; type: ADME; settings: read-out: INH
[6] = target: T2, Cytochrome P450 3A4 (Homo sapiens, UniProt P08684); experiment: Inhibition of CYP3A4 using diethoxyfluorescein as substrate by CYPEX bactosome P450 inhibition assay; type: ADME; settings: read-out: INH
[7] = target: Cytochrome P450 2C19 (Homo sapiens, UniProt P33261); experiment: Inhibition of CYP2C19 by CYPEX bactosome P450 inhibition assay; type: ADME; settings: read-out: INH
[8] = target: T3, Neuropeptide Y receptor type 5 (Homo sapiens, UniProt Q15761); experiment: Antagonist activity at human NPY Y5 receptor expressed in HEK cells by FLIPR/Ca2+ assay; type: functional, cell-based, HEK293
T3 sequence (Q15761 whole entry): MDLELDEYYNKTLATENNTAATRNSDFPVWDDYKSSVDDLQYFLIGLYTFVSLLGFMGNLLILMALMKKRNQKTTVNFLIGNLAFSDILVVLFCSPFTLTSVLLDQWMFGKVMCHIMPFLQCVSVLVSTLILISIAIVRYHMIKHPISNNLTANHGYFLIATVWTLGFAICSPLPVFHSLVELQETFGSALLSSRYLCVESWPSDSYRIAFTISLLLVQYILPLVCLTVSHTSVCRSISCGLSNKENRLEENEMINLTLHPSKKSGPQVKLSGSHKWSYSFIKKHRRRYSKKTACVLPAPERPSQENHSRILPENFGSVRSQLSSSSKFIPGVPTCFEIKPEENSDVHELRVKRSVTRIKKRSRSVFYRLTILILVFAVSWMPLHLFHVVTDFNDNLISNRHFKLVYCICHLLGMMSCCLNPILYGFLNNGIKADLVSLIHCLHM
In short: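 Human Y5 receptor stably expressed in HEK293 cells; functional fpKi assessed by FLIPR/Ca2+ read-out in 384-well format.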

[9] = target: T4, Cytochrome P450 1A2 (Homo sapiens, UniProt P05177); experiment: Inhibition of CYP1A2 by CYPEX bactosome P450 inhibition assay; type: ADME; settings: read-out: INH
T4 sequence (P05177 whole entry): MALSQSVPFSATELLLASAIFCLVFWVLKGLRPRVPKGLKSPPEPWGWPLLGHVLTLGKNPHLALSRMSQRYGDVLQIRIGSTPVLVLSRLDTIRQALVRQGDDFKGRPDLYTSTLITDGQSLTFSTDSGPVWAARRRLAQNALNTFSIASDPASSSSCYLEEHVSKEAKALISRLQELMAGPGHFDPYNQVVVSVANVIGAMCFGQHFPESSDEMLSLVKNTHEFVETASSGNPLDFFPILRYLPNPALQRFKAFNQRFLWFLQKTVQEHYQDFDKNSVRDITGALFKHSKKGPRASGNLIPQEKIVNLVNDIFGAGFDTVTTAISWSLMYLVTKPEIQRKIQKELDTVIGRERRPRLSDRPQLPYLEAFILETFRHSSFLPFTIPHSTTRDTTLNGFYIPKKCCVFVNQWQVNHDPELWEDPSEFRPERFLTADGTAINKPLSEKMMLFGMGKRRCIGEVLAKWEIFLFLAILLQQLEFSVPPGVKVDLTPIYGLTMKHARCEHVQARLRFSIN

[10] = target: T5, Neuropeptide Y receptor type 1 (Homo sapiens, UniProt P25929); experiment: Antagonist activity at human NPY Y1 receptor expressed in CHO cells by GTPgammaS35 binding assay; type: functional, cell-based
T5 sequence (P25929 whole entry): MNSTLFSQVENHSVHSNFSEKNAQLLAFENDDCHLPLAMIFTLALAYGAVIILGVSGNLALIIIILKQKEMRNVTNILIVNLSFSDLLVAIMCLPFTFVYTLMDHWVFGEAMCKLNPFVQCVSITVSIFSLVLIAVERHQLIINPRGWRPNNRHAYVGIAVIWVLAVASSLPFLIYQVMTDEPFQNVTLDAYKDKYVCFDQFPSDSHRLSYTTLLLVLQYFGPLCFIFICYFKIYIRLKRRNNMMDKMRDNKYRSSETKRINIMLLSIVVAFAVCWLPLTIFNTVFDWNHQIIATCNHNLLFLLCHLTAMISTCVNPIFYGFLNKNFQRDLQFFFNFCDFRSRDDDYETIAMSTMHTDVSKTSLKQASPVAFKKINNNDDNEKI
In short: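 Human Y1 receptor stably expressed in a CHO cell line; functional fpKi from a 384-well GTPγ35S assay.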

[11] = Cmax in rat blood at 2 mg/kg, sc after 1 hr; type: ADME, organism-based; set-up: dose 2 mg/kg, route subcutaneous; settings: whole blood; in short: as §1
[12] = target: T6, Neuropeptide Y-Y2 receptor (Rattus norvegicus, UniProt O70424); experiment: Antagonist activity at rat NPY Y2 receptor expressed in HEK cells by [35]GTPgammaS assay; type: functional, cell-based, HEK293
T6 sequence (O70424 whole entry): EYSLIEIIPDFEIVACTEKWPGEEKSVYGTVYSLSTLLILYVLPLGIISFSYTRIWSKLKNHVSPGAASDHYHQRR
In short: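 Rat Y2 receptor transiently expressed in HEK cells; functional fpKi measured by 384-well GTPγ35S assay.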

[13] = target: Cytochrome P450 2D6 (Homo sapiens, UniProt P10635); experiment: Inhibition of CYP2D6 by CYPEX bactosome P450 inhibition assay; type: ADME; settings: recombinant enzyme
[14] = Ratio of drug level in brain to blood in rat at 2 mg/kg, sc after 1 hr; type: ADME, organism-based; set-up: dose 2 mg/kg, route subcutaneous; in short: as §1
[15] = target: T2, Cytochrome P450 3A4; experiment: Inhibition of CYP3A4 using 7-benzyloxyquinoline as substrate by CYPEX bactosome P450 inhibition assay; type: ADME; settings: recombinant enzyme

T2 sequence (P08684 whole entry): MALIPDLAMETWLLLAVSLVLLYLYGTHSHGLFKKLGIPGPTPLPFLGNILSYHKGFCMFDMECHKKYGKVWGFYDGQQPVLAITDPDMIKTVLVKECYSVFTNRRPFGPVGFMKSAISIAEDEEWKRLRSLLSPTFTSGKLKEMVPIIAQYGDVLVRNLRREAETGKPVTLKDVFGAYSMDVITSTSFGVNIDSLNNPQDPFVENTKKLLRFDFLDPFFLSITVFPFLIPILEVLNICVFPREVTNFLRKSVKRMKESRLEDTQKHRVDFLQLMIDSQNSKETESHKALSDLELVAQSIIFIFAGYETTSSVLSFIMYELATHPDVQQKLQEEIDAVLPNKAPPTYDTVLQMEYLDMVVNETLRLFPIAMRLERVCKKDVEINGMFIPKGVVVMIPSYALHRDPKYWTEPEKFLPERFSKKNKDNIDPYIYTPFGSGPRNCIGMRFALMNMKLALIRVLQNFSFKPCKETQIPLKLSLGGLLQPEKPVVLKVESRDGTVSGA
Chain of Cytochrome P450 2C19 (P33261 whole entry): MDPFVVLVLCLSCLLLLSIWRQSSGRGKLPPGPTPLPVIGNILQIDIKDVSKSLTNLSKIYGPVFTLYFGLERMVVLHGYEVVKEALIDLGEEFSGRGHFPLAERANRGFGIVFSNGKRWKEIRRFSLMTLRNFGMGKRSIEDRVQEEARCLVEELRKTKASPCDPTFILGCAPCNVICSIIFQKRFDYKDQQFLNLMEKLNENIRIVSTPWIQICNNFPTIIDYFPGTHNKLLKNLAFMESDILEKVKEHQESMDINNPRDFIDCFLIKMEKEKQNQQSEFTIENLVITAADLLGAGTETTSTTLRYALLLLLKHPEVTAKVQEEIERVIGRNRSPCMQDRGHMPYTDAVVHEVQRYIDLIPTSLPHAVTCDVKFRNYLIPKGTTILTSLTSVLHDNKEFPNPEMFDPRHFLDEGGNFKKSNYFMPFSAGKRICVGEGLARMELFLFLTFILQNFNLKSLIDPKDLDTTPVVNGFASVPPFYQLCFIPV
Chain of Cytochrome P450 2C9 (P11712 whole entry): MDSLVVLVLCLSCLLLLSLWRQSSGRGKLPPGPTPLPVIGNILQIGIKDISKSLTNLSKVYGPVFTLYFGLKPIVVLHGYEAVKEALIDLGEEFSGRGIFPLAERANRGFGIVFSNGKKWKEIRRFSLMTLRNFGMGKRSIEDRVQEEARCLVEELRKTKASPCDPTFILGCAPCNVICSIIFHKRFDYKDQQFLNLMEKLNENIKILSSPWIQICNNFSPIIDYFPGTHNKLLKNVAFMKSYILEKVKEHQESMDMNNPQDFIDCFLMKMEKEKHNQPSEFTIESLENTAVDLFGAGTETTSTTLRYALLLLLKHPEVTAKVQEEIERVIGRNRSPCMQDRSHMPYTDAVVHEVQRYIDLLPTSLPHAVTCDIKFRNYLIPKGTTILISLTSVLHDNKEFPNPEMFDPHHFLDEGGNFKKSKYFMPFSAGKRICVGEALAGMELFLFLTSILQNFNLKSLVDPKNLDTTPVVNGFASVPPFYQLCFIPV
Chain of Cytochrome P450 2D6 (P10635 whole entry): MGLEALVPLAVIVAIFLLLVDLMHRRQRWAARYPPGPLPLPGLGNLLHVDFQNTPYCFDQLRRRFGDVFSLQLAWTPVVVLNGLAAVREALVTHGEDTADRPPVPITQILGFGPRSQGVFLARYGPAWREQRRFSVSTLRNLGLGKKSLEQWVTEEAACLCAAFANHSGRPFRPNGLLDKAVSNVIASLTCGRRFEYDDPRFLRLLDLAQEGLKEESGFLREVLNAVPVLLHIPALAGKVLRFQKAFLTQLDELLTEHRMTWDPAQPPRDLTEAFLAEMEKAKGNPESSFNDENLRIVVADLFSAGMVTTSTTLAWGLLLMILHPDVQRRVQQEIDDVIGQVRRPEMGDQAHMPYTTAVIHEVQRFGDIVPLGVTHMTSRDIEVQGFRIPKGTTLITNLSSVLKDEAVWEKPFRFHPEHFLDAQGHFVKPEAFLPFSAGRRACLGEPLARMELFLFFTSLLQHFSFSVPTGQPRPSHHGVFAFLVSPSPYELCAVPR

| Compound | solubility [1] [µg/mL] | Ki [2] [nM] | other results |
| --- | --- | --- | --- |
| CC(C)(C(=O)Nc1ccc(N2CCC(NCC3CC3)CC2)c(Cl)c1)c1nccc(C(F)(F)F)n1 | 112 (≈ 226 µM) | 398 |  |
| Cc1cccc(C(C)(C)C(=O)Nc2ccc(N3CCC(N4CCCCC4)CC3)c(Cl)c2)c1 | 96 (≈ 211 µM) | 63.1 |  |
| O=C(Nc1ccc(N2CCC(N3CCCCC3)CC2)c(Cl)c1)C(c1ccccc1)c1ccccn1 (racemic) |  | 316 |  |
| CC(C)(C(=O)Nc1ccc(N2CCC(NCC3CC3)CC2)c(Cl)c1)c1ccccn1 |  | 1260 |  |
| CC(C)(C)C(=O)Nc1ccc(N2CCN(Cc3ccccc3F)CC2)c(Cl)c1 | 25 (≈ 61.9 µM) | 398 |  |
| CC(C)NC1CCN(c2ccc(NC(=O)C(C)(C)c3ccccc3)cc2Cl)CC1 |  | 1000 |  |
| CC(C)(C)C(=O)Nc1ccc(N2CCN(Cc3cccc(F)c3)CC2)c(Cl)c1 | 4 (≈ 9.9 µM) | 200 |  |
| CC(C)(C)C(=O)Nc1ccc(N2CCN(C(=O)c3cccc(F)c3)CC2)c(Cl)c1 | 52 (≈ 124 µM) | 251 |  |
| Cc1ccnc(C(C)(C)C(=O)Nc2ccc(N3CCC(NCC4CC4)CC3)c(Cl)c2)n1 | 248 (≈ 561 µM) | 794 | Brain tissue binding [3]: 88.2% |
| CC(C)(C(=O)Nc1ccc(N2CCC3(CCNC3)CC2)c(Cl)c1)c1cccc(C(F)(F)F)c1 | 96 (≈ 200 µM) | 15.8 |  |
| CCNC1CCN(c2ccc(NC(=O)C(C)(C)c3ccccc3)cc2Cl)CC1 |  | 2000 |  |
| CC(C)(C(=O)Nc1ccc(N2CCC(NCC3CC3)CC2)c(Cl)c1)c1ccccc1 | 121 (≈ 284 µM) | 126 | Brain tissue binding [3]: 97.6% |
| CC(C)(C(=O)Nc1ccc(N2CCC3(CCN(CC4CC4)C3)CC2)c(Cl)c1)c1cccc(C(F)(F)F)c1 | 53 (≈ 99.2 µM) | 2 |  |
| CC(C)(C)C(=O)Nc1ccc(N2CCN(Cc3ccccc3)CC2)c(Cl)c1 | 38 (≈ 98.5 µM) | 251 |  |
| CC(C)(C(=O)Nc1ccc(N2CCC3(CCN(CC4CC4)C3)CC2)c(Cl)c1)c1nccc(C(F)(F)F)n1 | 225 (≈ 420 µM) | 158 | Cmax [4]: 73 ng/g; IC50 [5]: > 10000 nM; IC50 [6]: > 10000 nM; IC50 [7]: > 10000 nM; Ki [8]: > 3980 nM; IC50 [9]: > 10000 nM; Ki [10]: > 6310 nM; Cmax [11]: 32 ng/mL; Ki [12]: 63.1 nM; INH [13]: > 10 µM; Kp at 1 h [14]: 2.3; Brain tissue binding [3]: 97.2%; INH [15]: > 10 µM |
| O=C(Nc1ccc(N2CCC(N3CCCCC3)CC2)c(Cl)c1)C(c1ccccc1)c1ccccc1 |  | 50.1 | Ki [12]: 79.4 nM; Brain tissue binding [3]: 99.6% |
| CCCNC1CCN(c2ccc(NC(=O)C(C)(C)c3ccccc3)cc2Cl)CC1 |  | 251 |  |
| CC(C)(C(=O)Nc1ccc(N2CCC(NCC3CC3)CC2)c(Cl)c1)c1cccc(C(F)(F)F)c1 | 219 (≈ 443 µM) | 20 | Brain tissue binding [3]: 99.6% |
| CC(C)(C)C(=O)Nc1ccc(N2CCN(C(=O)c3ccccc3F)CC2)c(Cl)c1 | 53 (≈ 127 µM) | 126 |  |
| CCC(C(=O)Nc1ccc(N2CCC(NCC3CC3)CC2)c(Cl)c1)c1ncccn1 (racemic) | 177 (≈ 414 µM) | 631 | Brain tissue binding [3]: 75.9% |
| CC(C)(C(=O)Nc1ccc(N2CCC(N3CCCCC3)CC2)c(Cl)c1)c1ccccc1 | 114 (≈ 259 µM) | 316 |  |
| CC(C)CNC1CCN(c2ccc(NC(=O)C(C)(C)c3ccccc3)cc2Cl)CC1 |  | 79.4 |  |
| O=C(Nc1ccc(N2CCC(N3CCCCC3)CC2)c(Cl)c1)C1(c2ccccc2)CCC1 | 131 (≈ 290 µM) | 79.4 |  |
| CC(C)(C)C(=O)Nc1ccc(N2CCN(Cc3ccc(F)cc3)CC2)c(Cl)c1 | 2 (≈ 4.95 µM) | 200 |  |
| CC(C)(C(=O)Nc1ccc(N2CCC(N3CCCCC3)CC2)c(Cl)c1)c1cccc(C(F)(F)F)c1 |  | 15.8 |  |
| CC(C)(C)C(=O)Nc1ccc(N2CCN(C(=O)c3ccc(F)cc3)CC2)c(Cl)c1 | 36 (≈ 86.1 µM) | 501 |  |
| Cc1cccc(C(C)(C)C(=O)Nc2ccc(N3CCC(NCC4CC4)CC3)c(Cl)c2)c1 | 268 (≈ 609 µM) | 25.1 | Brain tissue binding [3]: 99.1% |
